Consider three molecules from ChEMBL document CHEMBL1150284, “Synthesis, characterization, and metabolic stability of porphyrin-peptide conjugates bearing bifunctional signaling sequences” (J Med Chem, 2008).

Numbered stars: 1 amine (or outer) side, 2 acyl side, 3 side chain; on linkers, the order of the positions; unused ones are H or OH. Square brackets hold non-standard residues; d marks the D form. Peptide text beside a SMILES is read from it. * marks the point of attachment. X1 = O=C(COCC(=O)*)Nc1ccc(-c2c3nc(c(-c4ccccc4)c4ccc([nH]4)c(-c4ccccc4)c4nc(c(-c5ccccc5)c5ccc2[nH]5)C=C4)C=C3)cc1; NH(CH2CH2O)6CH2CO = O=C(COCCOCCOCCOCCOCCOCCN[*:1])[*:2]

The nature of data set [1]: Drug uptake in human HEp2 cells at 10 uM. Conditions: hep-2, 10 µM, TDE = time-dependent effect. The format is ADME, cell-based. A digest of the protocol:
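HEp2 cells seeded 10000/well, grown 36 h, then given 10 µM conjugate (diluted from 10 mM water stock) for 0, 1, 2, 4, 8, 24 h. After PBS wash, lysis in 0.25% Triton X-100/PBS; conjugate read by fluorescence 440/650 nm, cell number by CyQuant.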

Data set [2] in a line: Stability at pH 7.4 after 24 hrs. Type of data set: physicochemical. The following applies: buffer, pH 7.4, 24 h. In a few lines: (§1)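 Nonenzymatic hydrolysis: 100 µM conjugate in 50 mM PBS pH 7.4 or 50 mM acetate buffer pH 5.0, 37 °C for 24 h; products identified by MALDI-TOF MS with CCA matrix.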
Data set [3] deals with HEp-2. Briefly: Cytotoxicity against human HEp2 cells in dark. Type of data set: functional, cell-based. A digest of the protocol:
(§2)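 HEp2 cells (DMEM/Advanced MEM 50:50, 5% FBS) plated 10000/well, 36–48 h attachment; exposed to rising conjugate concentrations up to 100 µM overnight in dark. Viability by Cell Titer Blue fluorescence 520/584 nm, normalized to untreated (100%) and 0.2% saponin-treated (0%) cells.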

Data set [4] has as its system HEp-2. In words: Phototoxicity against human HEp2 cells on exposure of 1 J/cm'2 light. The format is functional, cell-based. The following applies: HEp-2, light or radiation study. In a few lines:
(§3)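 HEp2 cells plated as for dark assay, loaded with 0, 0.625, 1.25, 2.5, 5, 10 µM conjugate; medium swapped for one with 50 mM HEPES pH 7.4, cells on ice irradiated 20 min by 100 W halogen lamp through 610 nm long-pass filter and water IR filter (~1 J/cm2). Overnight incubation, then Cell Titer Blue viability read as in dark assay.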

The nature of data set [5]: Stability at pH 5.0 after 24 hrs. The format is physicochemical. Conditions: buffer, pH 5, 24 h. A digest of the protocol:
as §1

For data set [6], the system named is HEp-2. In words: Phototoxicity against human HEp2 cells on exposure of 1 J/cm'2 light up to 10 uM. The format is functional, cell-based. A digest of the protocol:
as §3

Data set [7] relates to HEp-2. Briefly: Cytotoxicity against human HEp2 cells in dark up to 100 uM. Type of data set: functional, cell-based. A digest of the protocol: as §2

A word on the IC50: it is the point on the concentration scale where inhibition reaches its midpoint. Low readings indicate greater potency in that assay, high ones weaker potency in that assay. Consider `CC(C)[C@H](NC(=O)[C@H](CCCCN)NC(=O)[C@H](CCCNC(=N)N)NC(=O)[C@H](CCCCN)NC(=O)[C@H](CCCCN)NC(=O)[C@H](CCCCN)NC(=O)[C@@H]1CCCN1C(=O)[C@@H]1CCCN1C(=O)[C@H](C)NC(=O)COCCOCCOCCOCCOCCOCCNC(=O)COCC(=O)Nc1ccc(-c2c3nc(c(-c4ccccc4)c4ccc([nH]4)c(-c4ccccc4)c4nc(c(-c5ccccc5)c5ccc2[nH]5)C=C4)C=C3)cc1)C(=O)N[C@@H](CCC(=O)O)C(=O)N[C@@H](CC(=O)O)C(=O)N1CCC[C@H]1C(=O)N[C@@H](CCCNC(=N)N)C(=O)N[C@@H](CCCCN)C(=O)N[C@@H](CCCCN)C(=O)N[C@@H](CCCNC(=N)N)C(=O)N[C@@H](CCCNC(=N)N)C(=O)N[C@@H](CCC(N)=O)C(=O)N[C@@H](CCCNC(=N)N)C(=O)N[C@@H](CCCNC(=N)N)C(=O)N[C@@H](CCCNC(=N)N)C(=O)N1CCC[C@H]1C(=O)N1CCC[C@H]1C(=O)N[C@@H](CCC(N)=O)C(=O)NCC(=O)O` (X1-[NH(CH2CH2O)6CH2CO]APPKKKRKVEDPRKKRRQRRRPPQG-OH), for which, in data set [1], the Activity entry is listed as “tde”. The Stability result in data set [2] and in data set [5] was “Stable” in each case. Besides, the 50% inhibitory concentration (IC50) in the data set on HEp-2 [3] was 34 µM; in the data set on HEp-2 [4] it was 7.5 µM.

Regarding `CSCC[C@H](NC(=O)COCCOCCOCCOCCOCCOCCNC(=O)COCC(=O)Nc1ccc(-c2c3nc(c(-c4ccccc4)c4ccc([nH]4)c(-c4ccccc4)c4nc(c(-c5ccccc5)c5ccc2[nH]5)C=C4)C=C3)cc1)C(=O)NCC(=O)N[C@@H](CC(C)C)C(=O)NCC(=O)N[C@@H](CC(C)C)C(=O)N[C@@H](Cc1cnc[nH]1)C(=O)N[C@@H](CC(C)C)C(=O)N[C@@H](CC(C)C)C(=O)N[C@H](C(=O)N[C@@H](CC(C)C)C(=O)N[C@@H](C)C(=O)N[C@@H](C)C(=O)N[C@@H](C)C(=O)N[C@@H](CC(C)C)C(=O)N[C@@H](CCC(N)=O)C(=O)NCC(=O)N[C@@H](C)C(=O)N[C@@H](Cc1c[nH]c2ccccc12)C(=O)N[C@@H](CO)C(=O)N[C@@H](CCC(N)=O)C(=O)N[C@@H](C)C(=O)N1CCC[C@H]1C(=O)N1CCC[C@H]1C(=O)N[C@@H](CCCCN)C(=O)N[C@@H](CCCCN)C(=O)N[C@@H](CCCCN)C(=O)N[C@@H](CCCNC(=N)N)C(=O)N[C@@H](CCCCN)C(=O)N[C@H](C(=O)NCC(=O)O)C(C)C)C(C)C` (X1-[NH(CH2CH2O)6CH2CO]MGLGLHLLVLAAALQGAWSQAPPKKKRKVG-OH), the Activity entry in data set [1] was “tde”; in the data set with HEp-2 [6], “Not toxic”; with HEp-2 [7] it was “Not toxic”. The Stability entry in data set [2] and in data set [5] was “Stable” each time.

For the molecule `CC[C@H](C)[C@H](NC(=O)[C@H](CCCCN)NC(=O)[C@@H](NC(=O)[C@H](CCC(N)=O)NC(=O)[C@H](CCCNC(=N)N)NC(=O)COCCOCCOCCOCCOCCOCCNC(=O)COCC(=O)Nc1ccc(-c2c3nc(c(-c4ccccc4)c4ccc([nH]4)c(-c4ccccc4)c4nc(c(-c5ccccc5)c5ccc2[nH]5)C=C4)C=C3)cc1)[C@@H](C)CC)C(=O)N[C@@H](Cc1c[nH]c2ccccc12)C(=O)N[C@@H](Cc1ccccc1)C(=O)N[C@@H](CCC(N)=O)C(=O)N[C@@H](CC(N)=O)C(=O)N[C@@H](CCCNC(=N)N)C(=O)N[C@@H](CCCNC(=N)N)C(=O)N[C@@H](CCSC)C(=O)N[C@@H](CCCCN)C(=O)N[C@@H](Cc1c[nH]c2ccccc12)C(=O)N[C@@H](CCCCN)C(=O)N[C@@H](CCCCN)C(=O)N[C@@H](C)C(=O)N1CCC[C@H]1C(=O)N1CCC[C@H]1C(=O)N[C@@H](CCCCN)C(=O)N[C@@H](CCCCN)C(=O)N[C@@H](CCCCN)C(=O)N[C@@H](CCCNC(=N)N)C(=O)N[C@@H](CCCCN)C(=O)N[C@H](C(=O)NCC(=O)O)C(C)C` (X1-[NH(CH2CH2O)6CH2CO]RQIKIWFQNRRMKWKKAPPKKKRKVG-OH), the Activity result in data set [1] was “tde”. Further, the Stability result in data set [2] and in data set [5] was “Stable” throughout. In addition, the half-inhibitory concentration (IC50) in the data set with HEp-2 [3] worked out at 53 µM; in the data set with HEp-2 [4], 9.3 µM.
